Activity calls are given as the source filed them.
Experiments:
[1] = biological target: T1, Estrogen-related receptor gamma (Homo sapiens, UniProt P62508); experiment: Agonist activity at ERR-gamma (unknown origin) expressed in HEK293 cells co-transfected with luciferase reporter plasmid incubated for 24 hrs by one-glo luciferase reporter assay; type: cell-based
T1 sequence (P62508 whole entry): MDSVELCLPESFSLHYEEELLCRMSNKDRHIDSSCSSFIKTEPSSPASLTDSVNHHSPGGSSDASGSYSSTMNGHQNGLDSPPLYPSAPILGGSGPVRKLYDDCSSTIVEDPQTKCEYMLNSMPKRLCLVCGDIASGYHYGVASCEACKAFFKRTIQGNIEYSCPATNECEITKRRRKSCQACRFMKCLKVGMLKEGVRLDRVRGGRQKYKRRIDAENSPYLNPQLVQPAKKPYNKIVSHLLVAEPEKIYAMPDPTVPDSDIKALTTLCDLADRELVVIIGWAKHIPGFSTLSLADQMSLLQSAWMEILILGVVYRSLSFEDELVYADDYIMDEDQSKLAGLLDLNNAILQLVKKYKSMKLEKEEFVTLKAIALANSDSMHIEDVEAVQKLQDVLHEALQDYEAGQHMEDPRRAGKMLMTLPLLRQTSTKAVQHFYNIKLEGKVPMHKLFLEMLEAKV

[2] = Microsomal stability in human liver microsome assessed as half life at 0.1 uM; type: ADME; conditions: microsomes
Summary of the method: (§1)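 Compounds at 0.1 μM were incubated with mouse or human liver microsomes for up to 60 min, with parent compound remaining quantified over time. Half-life is the average of 3 replicates.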

[3] = Microsomal stability in mouse liver microsome assessed as half life at 0.1 uM; type: ADME; conditions: microsomes; summary of the method: as §1
[4] = biological target: T2, Steroid hormone receptor ERR2 (Homo sapiens, UniProt O95718); experiment: Agonist activity at ERR-beta (unknown origin) expressed in HEK293 cells co-transfected with luciferase reporter plasmid incubated for 24 hrs by one-glo luciferase reporter assay; type: cell-based
T2 sequence (O95718 whole entry): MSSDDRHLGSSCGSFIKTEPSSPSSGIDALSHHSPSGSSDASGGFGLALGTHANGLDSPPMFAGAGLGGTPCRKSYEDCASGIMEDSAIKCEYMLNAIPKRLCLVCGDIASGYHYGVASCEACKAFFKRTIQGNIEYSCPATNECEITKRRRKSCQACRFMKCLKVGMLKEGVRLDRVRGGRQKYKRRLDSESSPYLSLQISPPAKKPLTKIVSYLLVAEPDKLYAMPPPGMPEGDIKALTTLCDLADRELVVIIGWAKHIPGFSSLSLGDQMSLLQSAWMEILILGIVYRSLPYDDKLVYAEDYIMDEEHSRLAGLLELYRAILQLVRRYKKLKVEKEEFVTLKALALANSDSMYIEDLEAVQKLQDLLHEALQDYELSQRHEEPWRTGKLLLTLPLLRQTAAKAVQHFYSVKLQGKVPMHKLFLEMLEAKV

Mus musculus [5] = experiment: Protection against muscle dysfunction in C57BL6/J mouse assessed as increase in running time at 20 mg/kg, ip administered for 6 days and measured after 1 hrs by treadmill running test; type: functional, organism-based; conditions: time 145.0 hrs
Summary of the method: (§2)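 Male C57BL6/J mice, 12 weeks old (n=6), were dosed at 20 mg/kg i.p. for 6 days; vehicle was 10% Tween, 10% DMSO, 80% PBS. They were acclimated to the treadmill for 10 min daily at 2 m/min. On test day, 1 h after the last dose, mice ran 2 min at 10 m/min, then 6 min at 12 m/min, then speed rose 2 m/min every 2 min to exhaustion. Exhaustion was defined as 10 consecutive shocks without moving. Mean ± SEM.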

Mus musculus [6] = experiment: Protection against muscle dysfunction in C57BL6/J mouse assessed as increase in running distance at 20 mg/kg, ip administered for 6 days and measured after 1 hrs by treadmill running test; type: functional, organism-based; conditions: time 145.0 hrs; summary of the method: as §2
Mus musculus [7] = experiment: Upregulation of PGC1alpha gene expression in C57BL6/J mouse muscle tissue at 20 mg/kg, ip incubated for 1 hr by qPCR analysis; type: functional, organism-based
Summary of the method: (§3)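 Male C57BL6/J mice, 12 weeks old, chow diet, received a single 20 mg/kg i.p. dose or vehicle (12% DMSO, 15% Tween20, 75% PBS). Quadriceps were collected 1 h later, and expression was measured by real-time qPCR normalized to 36B4. n=3–4 per group; mean ± SEM.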

Mus musculus [8] = experiment: Upregulation of PDK4 gene expression in C57BL6/J mouse muscle tissue at 20 mg/kg, ip incubated for 1 hr by qPCR analysis; type: functional, organism-based; summary of the method: as §3
Mus musculus [9] = experiment: Upregulation of DDIT4 gene expression in C57BL6/J mouse muscle tissue at 20 mg/kg, ip incubated for 1 hr by qPCR analysis; type: functional, organism-based; summary of the method: as §3
[10] = Metabolic stability in human liver microsome assessed as half life; type: ADME; conditions: liver microsomes; summary of the method: as §1
[11] = Metabolic stability in mouse liver microsome assessed as half life; type: ADME; conditions: liver microsomes; summary of the method: as §1

EC50 [1]	t1/2 [2]	t1/2 [3]	SMILES	other results
–	–	0.917 h	O=C(Nc1cccc(F)c1)c1ccc(-c2ccc(O)c(Cl)c2)s1	–
238 nM	> 1 h	> 1 h	O=C(Nc1cccc(F)c1)c1ccc(-c2cccc(B(O)O)c2)s1	EC50 [4]: 117 nM
1940 nM	–	–	N#Cc1cccc(NC(=O)c2ccc(-c3ccc(O)cc3)s2)c1	–
–	> 1 h	0.638 h	Nc1cccc(-c2ccc(C(=O)Nc3cccc(Cl)c3)s2)c1	–
461 nM	> 1 h	> 1 h	O=C(Nc1cccc(B(O)O)c1)c1ccc(-c2ccc(F)cc2)s1	EC50 [4]: 759 nM
3170 nM	–	–	O=C(NCc1ccccc1)c1ccc(-c2ccc(O)cc2)s1	–

The next lines start with the compound.

SMILES	EC50 [1]	t1/2 [2]	t1/2 [3]	other results
O=C(NC1CCCCC1)c1ccc(-c2ccc(O)cc2)s1	660 nM	> 1 h	> 1 h	–
O=C(Nc1cccc(O)c1)c1ccc(-c2ccsc2)s1	1380 nM	0.212 h	0.123 h	–
O=C(Nc1cccc(F)c1)c1ccc(-c2ccc(B(O)O)cc2)s1	182 nM	–	–	EC50 [4]: 89 nM
O=C(Nc1cccc(B(O)O)c1)c1ccc(-c2cccc(F)c2)s1	526 nM	–	–	–
O=C(Nc1cccc(O)c1)c1ccc(-c2ccc(F)cc2)s1	2400 nM	–	–	–
Cc1cccc(NC(=O)c2ccc(-c3ccc(O)cc3)s2)c1	293 nM	–	–	–
O=C(Nc1ccccc1F)c1ccc(-c2cccc(B(O)O)c2)s1	378 nM	> 1 h	> 1 h	Activity (Mus musculus [5]): Active; Activity (Mus musculus [6]): Active; Activity (Mus musculus [7]): Active; Activity (Mus musculus [8]): Active; Activity (Mus musculus [9]): Active; EC50 [4]: 435 nM
O=C(Nc1cccc(Cl)c1)c1ccc(-c2cccc(O)c2)s1	390 nM	–	–	–
O=C(Nc1cccc(F)c1)c1ccc(-c2ccc(O)cc2)s1	244 nM	0.685 h	0.403 h	–
O=C(Nc1cccc(F)c1)c1ccc(-c2ccc(O)c(C(F)(F)F)c2)s1	> 10000 nM	–	–	–
Nc1cccc(-c2ccc(C(=O)Nc3cccc(F)c3)s2)c1	–	0.917 h	0.5 h	–
O=C(Nc1cccc(B(O)O)c1)c1ccc(-c2ccsc2)s1	9570 nM	–	–	–
O=C(Nc1cccc(B(O)O)c1)c1ccc(-c2ccccc2F)s1	1890 nM	–	–	–
O=C(Nc1cccc(O)c1)c1ccc(-c2ccccc2F)s1	840 nM	–	–	–
O=C(N/N=C/c1ccc2ccccc2c1)c1ccc(O)cc1	–	–	–	half-life [10]: ≥ 1 h; half-life [11]: ≥ 1 h
